# Test results reported in ChEMBL document CHEMBL1127343, “"Glycylcyclines". 3. 9-Aminodoxycyclinecarboxamides” (1994).
# Experiments:
# Type in all cases: functional
# Escherichia coli [1] = assay: In vitro antibacterial activity was measured on gram negative bacteria Escherichia coli J3272 tet-C(efflux resistance) cell lines
# Escherichia coli [2] = assay: In vitro antibacterial activity was measured on gram negative bacteria Escherichia coli J3272 tet-D(efflux resistance) cell lines
# Escherichia coli [3] = assay: In vitro antibacterial activity was measured on gram negative bacteria Escherichia coli PRP-1 tet-a(efflux resistance) cell lines
# Escherichia coli [4] = assay: In vitro antibacterial activity was measured on gram negative bacteria Escherichia coli UBMS 88-1 tet-B(efflux resistance) cell lines
# Escherichia coli [5] = assay: In vitro antibacterial activity was measured on gram negative bacteria Escherichia coli UBMS 90-4 tet-M (ribosomal protection) cell lines
# Summary of the method: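 Agar dilution MIC on Mueller-Hinton II agar. Inoculum (1–5) × 10^5 CFU/mL, drug range 32–0.004 μg/mL. Plates incubated 18 h at 35 °C in a forced-air incubator. MIC is the lowest concentration that inhibits growth. The strain panel covered tetracycline-sensitive and -resistant strains. Tetracycline, minocycline and doxycycline were run as standards in each assay.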
# Escherichia coli [6] = assay: In vitro antibacterial activity was measured on gram negative bacteria Escherichia coli UBMS 90-5 sensitive cell lines
# Summary of the method: (§1)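 MIC by agar dilution on Mueller-Hinton II agar; inoculum (1–5) × 10^5 CFU/mL; antibiotic range 32–0.004 μg/mL; plates incubated 18 h at 35 °C in forced-air incubator. MIC taken as lowest concentration inhibiting growth. Tetracycline, minocycline and doxycycline run as standards in each assay.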
# Staphylococcus aureus [7] = assay: In vitro antibacterial activity was measured on gram positive bacteria Staphylococcus aureus UBMS 90-1 tet-M (ribosomal protection) cell lines; summary of the method: as §1
# Staphylococcus aureus [8] = assay: In vitro antibacterial activity was measured on gram positive bacteria Staphylococcus aureus UBMS 90-3 sensitive cell lines; summary of the method: as §1
# Staphylococcus aureus [9] = assay: In vitro antibacterial activity was measured on gram positive bacteria Staphylococcus aureus smith cell lines; summary of the method: as §1
# Staphylococcus aureus [10] = assay: In vitro antibacterial activity was measured on gram positive bacteria Staphylococcus aureus UBMS 88-7 tet-k(efflux resistance) cell lines
SMILES,MIC (Escherichia coli [1]),MIC (Escherichia coli [2]),MIC (Escherichia coli [3]),MIC (Escherichia coli [4]),MIC (Escherichia coli [5]),MIC (Escherichia coli [6]),MIC (Staphylococcus aureus [7]),MIC (Staphylococcus aureus [8]),MIC (Staphylococcus aureus [9]),MIC (Staphylococcus aureus [10])
CN[C@@H](CC(C)C)C(=O)Nc1ccc2c(c1O)C(=O)C1=C(O)[C@]3(O)C(O)=C(C(N)=O)C(=O)[C@@H](N(C)C)C3[C@@H](O)C1[C@H]2C (stereo not given in full),8 µg/mL,2 µg/mL,16 µg/mL,8 µg/mL,4 µg/mL,4 µg/mL,2 µg/mL,1 µg/mL,2 µg/mL,
CC(C)C[C@H](N)C(=O)Nc1ccc2c(c1O)C(=O)C1=C(O)[C@]3(O)C(O)=C(C(N)=O)C(=O)[C@@H](N(C)C)C3CC1C2 (stereo not given in full),4 µg/mL,1 µg/mL,4 µg/mL,4 µg/mL,2 µg/mL,2 µg/mL,1 µg/mL,1 µg/mL,2 µg/mL,
CC[C@H](C)[C@H](N)C(=O)Nc1ccc2c(c1O)C(=O)C1=C(O)[C@]3(O)C(O)=C(C(N)=O)C(=O)[C@@H](N(C)C)C3[C@@H](O)C1[C@H]2C (stereo not given in full),4 µg/mL,0.5 µg/mL,16 µg/mL,2 µg/mL,1 µg/mL,1 µg/mL,1 µg/mL,0.25 µg/mL,1 µg/mL,2 µg/mL
C[C@H]1c2ccc(NC(=O)[C@H](N)Cc3ccccc3)c(O)c2C(=O)C2=C(O)[C@]3(O)C(O)=C(C(N)=O)C(=O)[C@@H](N(C)C)C3[C@@H](O)C21 (stereo not given in full),,1 µg/mL,16 µg/mL,,2 µg/mL,4 µg/mL,8 µg/mL,1 µg/mL,0.5 µg/mL,16 µg/mL
CC(C)[C@H](N)C(=O)Nc1ccc2c(c1O)C(=O)C1=C(O)[C@]3(O)C(O)=C(C(N)=O)C(=O)[C@@H](N(C)C)C3[C@@H](O)C1[C@H]2C (stereo not given in full),8 µg/mL,1 µg/mL,32 µg/mL,4 µg/mL,2 µg/mL,2 µg/mL,2 µg/mL,0.5 µg/mL,1 µg/mL,8 µg/mL
C[C@H]1c2ccc(NC(=O)[C@@H](N)Cc3ccccc3)c(O)c2C(=O)C2=C(O)[C@]3(O)C(O)=C(C(N)=O)C(=O)[C@@H](N(C)C)C3[C@@H](O)C21 (stereo not given in full),,1 µg/mL,8 µg/mL,,2 µg/mL,4 µg/mL,1 µg/mL,0.5 µg/mL,0.25 µg/mL,4 µg/mL
CN(C)CC(=O)Nc1cc(N(C)C)c2c(c1O)C(=O)C1=C(O)[C@]3(O)C(O)=C(C(N)=O)C(=O)[C@@H](N(C)C)[C@@H]3CC1C2 (stereo not given in full),2 µg/mL,,2 µg/mL,0.5 µg/mL,0.25 µg/mL,0.25 µg/mL,0.5 µg/mL,0.25 µg/mL,0.25 µg/mL,2 µg/mL
C[C@H]1c2ccc(NC(=O)[C@@H]3CCCN3)c(O)c2C(=O)C2=C(O)[C@]3(O)C(O)=C(C(N)=O)C(=O)[C@@H](N(C)C)C3[C@@H](O)C21 (stereo not given in full),8 µg/mL,1 µg/mL,16 µg/mL,4 µg/mL,2 µg/mL,2 µg/mL,4 µg/mL,1 µg/mL,2 µg/mL,
C[C@H]1c2ccc(NC(=O)[C@@H](N)CC3CCCCC3)c(O)c2C(=O)C2=C(O)[C@]3(O)C(O)=C(C(N)=O)C(=O)[C@@H](N(C)C)C3[C@@H](O)C21 (stereo not given in full),8 µg/mL,2 µg/mL,8 µg/mL,8 µg/mL,4 µg/mL,4 µg/mL,8 µg/mL,0.5 µg/mL,1 µg/mL,2 µg/mL
C[C@H]1c2ccc(NC(=O)CNC(C)(C)C)c(O)c2C(=O)C2=C(O)[C@]3(O)C(O)=C(C(N)=O)C(=O)[C@@H](N(C)C)C3[C@@H](O)C21 (stereo not given in full),1 µg/mL,,1 µg/mL,1 µg/mL,0.5 µg/mL,0.5 µg/mL,1 µg/mL,0.25 µg/mL,0.5 µg/mL,2 µg/mL
C[C@H]1c2ccc(NC(=O)[C@@H](N)Cc3ccc(O)cc3)c(O)c2C(=O)C2=C(O)[C@]3(O)C(O)=C(C(N)=O)C(=O)[C@@H](N(C)C)C3[C@@H](O)C21 (stereo not given in full),16 µg/mL,,32 µg/mL,16 µg/mL,8 µg/mL,8 µg/mL,4 µg/mL,0.5 µg/mL,1 µg/mL,32 µg/mL
